Measured values reported in ChEMBL document CHEMBL4765386, “Discovery of tertiary amide derivatives incorporating benzothiazole moiety as anti-gastric cancer agents in vitro via inhibiting tubulin polymerization and activating the Hippo signaling pathway” (Eur J Med Chem, 2020).
The source made the active and inactive calls. No cut-off for these calls is given here.

Key:
MGC-803 [1] = assay: Induction of apoptosis in human MGC-803 cells assessed as late apoptotic cells at 20 nM incubated for 48 hrs by annexin V-FITC and PI staining based flow cytometry analysis (reference value: 4.1 %); format: functional
MGC-803 [2] = assay: Inhibition of colony formation in human MGC-803 cells at 20 to 60 nM incubated for 7 days by crystal violet staining based assay; format: functional, cell-based; details: dose 20-60 nM, time 7.0 day
How it was run: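 Cells maintained in RPMI-1640 with 10% FBS at 37 °C, 5% CO2; incubated with 20, 40 and 60 nM for 7 days before colony counting.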

MGC-803 [3] = assay: Induction of apoptosis in human MGC-803 cells assessed as increase in caspase-3 cleavage at 20 to 60 nM incubated for 48 hrs by Western blot analysis; format: functional, cell-based; details: dose 20-60 nM
How it was run: (§1)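 Western blot on MGC-803 and SGC-7901 cells given 20, 40 and 60 nM compound or DMSO for 48 h. Denatured lysates were run on SDS-PAGE and transferred to PVDF, then probed with primary and secondary antibodies to detect apoptosis-related proteins.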

SGC-7901 [4] = assay: Induction of apoptosis in human SGC-7901 cells assessed as fragmentation of cells at 20 to 60 nM; format: functional, cell-based; details: dose 20-60 nM
How it was run: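 Gastric cancer cells in RPMI-1640/10% FBS at 37 °C, 5% CO2, exposed to 20, 40 and 60 nM for 48 h; nuclear morphology (condensation, fragmentation) inspected after staining.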

MGC-803 [5] = assay: Induction of apoptosis in human MGC-803 cells assessed as late apoptotic cells at 40 nM incubated for 48 hrs by annexin V-FITC and PI staining based flow cytometry analysis (reference value: 4.1 %); format: functional
GES1 = assay: Cytotoxicity against human GES1 cells assessed as reduction in cell viability at 60 nmol/L incubated for 48 hrs by MTT assay; format: functional; details: GES1, read-out: INH
How it was run: (§2)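 MTT viability in gastric cell lines grown in RPMI-1640 with 10% FBS at 37 °C, 5% CO2. Compound at 20, 40 and 60 nM for 48 h, starting 24 h after seeding 5,000 cells per well. MTT for 4 h, formazan dissolved in DMSO, absorbance at 490 nm. Inhibition expressed relative to control.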

SGC-7901 [6] = assay: Cytotoxicity against human SGC-7901 cells harboring SiYAP assessed as increase in cell viability at 20 to 60 nM incubated for 48 hrs by MTT assay; format: cell-based; details: sgc-7901, 48 h, 0.06 µM, dose 20-60 nM
MGC-803 [7] = assay: Activation of Hippo signaling pathway in human […] cells assessed as downregulation of YAP at 20 to 60 nM incubated for 48 hrs by Western blot analysis; format: cell-based; details: filed as activator, dose 20-60 nM
How it was run: (§3)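 Western blot on gastric cancer cells exposed to compound or DMSO at 20, 40 and 60 nM for 48 h. Cells were lysed, then the denatured lysates were separated by SDS-PAGE and transferred to PVDF. Membranes were blocked and probed with primary and then secondary antibodies. Hippo pathway proteins were detected.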

SGC-7901 [8] = assay: Activation of Hippo signaling pathway in human SGC-7901 cells assessed as increase in LATS phosphorylation at 20 to 60 nM incubated for 48 hrs by Western blot analysis; format: cell-based; details: filed as activator, dose 20-60 nM; how it was run: as §3
HCT-116 = assay: Antiproliferative activity against human HCT-116 cells assessed as reduction in cell viability incubated for 48 hrs by MTT assay; format: functional, cell-based; details: HCT-116, 48 h
How it was run: (§4)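 MTT assay. 5,000 cells per well in RPMI-1640 with 10% FBS and penicillin/streptomycin at 37 °C, 5% CO2. Compound added 24 h after seeding and left for 48 h. MTT was then added for 4 h at 37 °C, formazan dissolved in DMSO and absorbance read at 490 nm. IC50 calculated from three independent experiments.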

MGC-803 [9] = assay: Induction of apoptosis in human MGC-803 cells assessed as upregulation of FADD at 20 to 60 nM incubated for 48 hrs by Western blot analysis; format: functional, cell-based; details: dose 20-60 nM; how it was run: as §1
MGC-803 [10] = assay: Induction of apoptosis in human MGC-803 cells assessed as upregulation of Noxa at 20 to 60 nM incubated for 48 hrs by Western blot analysis; format: functional, cell-based; details: dose 20-60 nM; how it was run: as §1
MGC-803 [11] = assay: Displacement of EBI from beta-tubulin in human MGC-803 cells assessed as reduction in tubulin adduct formation incubated for 2 hrs followed by EBI addition and measured after 2 hrs by Western blot analysis; format: cell-based; details: dose 0.25-2.5 µM, time 4.0 hrs
How it was run: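 EBI competition assay. […] EBI was then added at […] as printed for another 2 h. Harvested cells were immunoblotted with anti-β-tubulin antibody to detect β-tubulin and the alkylated β-tubulin adduct.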

[12] = Antiproliferative activity against human SGC-7901 cells assessed as reduction in cell viability at 60 nmol/L incubated for 48 hrs by MTT assay relative to control; format: functional; details: SGC-7901, 48 h; how it was run: as §2
MGC-803 [13] = assay: Induction of apoptosis in human MGC-803 cells assessed as early apoptotic cells at 40 nM incubated for 48 hrs by annexin V-FITC and PI staining based flow cytometry analysis (reference value: 2.9 %); format: functional
PC-3 = assay: Antiproliferative activity against human PC-3 cells assessed as reduction in cell viability incubated for 48 hrs by MTT assay; format: functional, cell-based; details: PC-3, 48 h; how it was run: as §4
MGC-803 [14] = assay: Activation of Hippo signaling pathway in human […] cells assessed as increase in LATS phosphorylation at 20 to 60 nM incubated for 48 hrs by Western blot analysis; format: cell-based; details: filed as activator, dose 20-60 nM; how it was run: as §3
[15] = Inhibition of pig brain tubulin polymerization in presence of GTP by spectrophotometric method; set-up: species or system Sus scrofa
How it was run: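 Tubulin purified from pig brain by three temperature-dependent assembly/disassembly cycles in PIPES pH 6.5 (100 mM), 1.0 mM MgSO4, 2.0 mM EGTA, 1.0 mM GTP, 1.0 mM 2-mercaptoethanol, then phosphocellulose chromatography. Protein mixed with compound in PEM buffer with 1 mM GTP and 5% glycerol.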

SGC-7901 [16] = assay: Induction of apoptosis in human SGC-7901 cells assessed as downregulation of Bcl-xl at 20 to 60 nM incubated for 48 hrs by Western blot analysis; format: functional, cell-based; details: dose 20-60 nM; how it was run: as §1
SGC-7901 [17] = assay: Induction of apoptosis in human SGC-7901 cells assessed as upregulation of DR5 at 20 to 60 nM incubated for 48 hrs by Western blot analysis; format: functional, cell-based; details: dose 20-60 nM
How it was run: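 Cells grown in RPMI-1640 with 10% FBS, penicillin/streptomycin at 37 °C, 5% CO2. Exposure to 20, 40 or 60 nM for 48 h alongside DMSO control. Lysates denatured, resolved by SDS-PAGE, transferred to PVDF, blocked, then probed with primary and secondary antibodies.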

MGC-803 [18] = assay: Activation of Hippo signaling pathway in human […] cells assessed as decrease in Bcl-2 expression incubated for 48 hrs by Western blot analysis; format: cell-based; details: filed as activator, dose 20-60 nM; how it was run: as §3
MGC-803 [19] = assay: Antiproliferative activity against human MGC-803 cells assessed as reduction in cell viability at 60 nmol/L incubated for 48 hrs by MTT assay relative to control; format: functional; how it was run: as §2
SGC-7901 [20] = assay: Induction of cell cycle arrest in human SGC-7901 cells assessed as increase in G2/M phase accumulation incubated for 24 hrs by PI staining based flow cytometry analysis; format: functional; details: dose 20-60 nM
How it was run: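 Cells in RPMI-1640/10% FBS at 37 °C, 5% CO2, exposed to 20, 40 and 60 nM for 24 h before flow cytometric cell-cycle distribution analysis.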

MGC-803 [21] = assay: Induction of apoptosis in human MGC-803 cells assessed as downregulation of Mcl-1 at 20 to 60 nM incubated for 48 hrs by Western blot analysis; format: functional, cell-based; details: dose 20-60 nM; how it was run: as §1

- IC50 (HCT-116): 182 nM
- IC50 (PC-3): 2110 nM
- IC50 [15]: 1900 nM
SMILES: COc1ccc(CN(C(=O)CSc2nc3ccccc3s2)c2cc(OC)c(OC)c(OC)c2)cc1O
- Activity (MGC-803 [1]): 4.1%
- Activity (MGC-803 [2]): Active
- Activity (MGC-803 [3]): Active
- Activity (SGC-7901 [4]): Active
- Activity (MGC-803 [5]): 10.1%
- inhibition at 0.06 µM (GES1): < 20%
- Activity (SGC-7901 [6]): Non-Toxic
- Activity (MGC-803 [7]): Active
- Activity (SGC-7901 [8]): Active
- Activity (MGC-803 [9]): Active
- Activity (MGC-803 [10]): Active
- inhibition (MGC-803 [11]): Dose-dependent effect
- inhibition at 0.06 µM [12]: 63%
- Activity (MGC-803 [13]): 10.2%
- Activity (MGC-803 [14]): Active
- Activity (SGC-7901 [16]): Active
- Activity (SGC-7901 [17]): Active
- Activity (MGC-803 [18]): Dose-dependent effect
- inhibition at 0.06 µM (MGC-803 [19]): 72%
- Activity (SGC-7901 [20]): Dose-dependent effect
- Activity (MGC-803 [21]): Active
